Experimental data published in ChEMBL document CHEMBL1255451, “Genetic basis of multidrug resistance in Acinetobacter clinical isolates in Taiwan” (2010).
≈ marks a conversion by molar mass, not a printed value. Calls of active or inactive are those of the source. The calls are words filed in the database; no cut-off is given here.

Experiments:
Assay type in all cases: functional
Acinetobacter baumannii [1] = assay: Antimicrobial activity against Acinetobacter baumannii ATCC 15151 harboring ISAba1-blaOXA-66 gene by Etest
Acinetobacter baumannii [2] = assay: Antimicrobial activity against Acinetobacter baumannii ATCC 15151 harboring ISAba1-blaOXA-23 gene by Etest
Acinetobacter sp. = assay: Antimicrobial activity against Acinetobacter sp. harboring aacA4 gene assessed as percent resistant isolates
Method in brief: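 Isolates: 75 nonduplicated Acinetobacter clinical isolates collected at one Taipei hospital in 2006 and identified with API 20NE. Susceptibility was tested on the Vitek 2 automated system using the AST-GN09 Gram-negative card.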

Acinetobacter baumannii [3] = assay: Antimicrobial activity against Acinetobacter baumannii 6AB11 harboring ISAba1-blaOXA-66 gene by Etest
Acinetobacter baumannii [4] = assay: Antimicrobial activity against Acinetobacter baumannii ATCC 15151 by Etest
Acinetobacter baumannii [5] = assay: Antimicrobial activity against Acinetobacter baumannii 6AB15 harboring ISAba1-blaOXA-23 and blaOXA-66 gene by Etest
Acinetobacter baumannii [6] = assay: Antimicrobial activity against Acinetobacter baumannii ATCC 15151 harboring plasmid AT801 by Etest

## GENTAMICIN
Acinetobacter baumannii [1]
  Activity: Active
Acinetobacter baumannii [2]
  Activity: Active
Acinetobacter sp.
  Activity: 66%

## NCC[C@H](O)C(=O)N[C@@H]1C[C@H](N)[C@@H](O[C@H]2O[C@H](CN)[C@@H](O)[C@H](O)[C@H]2O)[C@H](O)[C@H]1O[C@H]1O[C@H](CO)[C@@H](O)[C@H](N)[C@H]1O
Acinetobacter baumannii [1]
  Activity: Active
Acinetobacter baumannii [2]
  Activity: Active

## O=C(O)c1cn(C2CC2)c2cc(N3CCNCC3)c(F)cc2c1=O
Acinetobacter baumannii [1]
  Activity: Active
Acinetobacter baumannii [2]
  Activity: Active

## C[C@@H](O)[C@H]1C(=O)N2C(C(=O)O)=C(S[C@@H]3CN[C@H](C(=O)N(C)C)C3)[C@H](C)[C@H]12 [MEROPENEM]
Acinetobacter baumannii [1]
  MIC: ≥ 16 µg/mL
Acinetobacter baumannii [3]
  MIC: 16 µg/mL (≈ 41.7 µM)
Acinetobacter baumannii [4]
  MIC: 0.25 µg/mL (≈ 0.652 µM)
Acinetobacter baumannii [2]
  MIC: ≥ 16 µg/mL
Acinetobacter baumannii [5]
  MIC: ≥ 16 µg/mL
Acinetobacter baumannii [6]
  MIC: 0.25 µg/mL (≈ 0.652 µM)

## CO/N=C(\C(=O)N[C@@H]1C(=O)N2C(C(=O)[O-])=C(C[N+]3(C)CCCC3)CS[C@H]12)c1csc(N)n1 [CEFEPIME]
Acinetobacter baumannii [1]
  MIC: 4 µg/mL (≈ 8.32 µM)
Acinetobacter baumannii [3]
  MIC: ≥ 64 µg/mL
Acinetobacter baumannii [4]
  MIC: 4 µg/mL (≈ 8.32 µM)
Acinetobacter baumannii [2]
  MIC: ≥ 64 µg/mL
Acinetobacter baumannii [5]
  MIC: ≥ 64 µg/mL
Acinetobacter baumannii [6]
  MIC: 4 µg/mL (≈ 8.32 µM)

## CCN1CCN(C(=O)N[C@@H](C(=O)N[C@@H]2C(=O)N3[C@@H]2SC(C)(C)[C@@H]3C(=O)O)c2ccccc2)C(=O)C1=O [PIPERACILLIN]
Acinetobacter baumannii [1]
  MIC: ≥ 128 µg/mL
Acinetobacter baumannii [3]
  MIC: ≥ 128 µg/mL
Acinetobacter baumannii [4]
  MIC: 16 µg/mL (≈ 30.9 µM)
Acinetobacter baumannii [2]
  MIC: ≥ 128 µg/mL
Acinetobacter baumannii [5]
  MIC: ≥ 128 µg/mL
Acinetobacter baumannii [6]
  MIC: ≥ 128 µg/mL

## C[C@@H](O)[C@H]1C(=O)N2C(C(=O)O)=C(SCCNC=N)C[C@H]12 [IMIPENEM ANHYDROUS]
Acinetobacter baumannii [1]
  MIC: ≥ 32 µg/mL
Acinetobacter baumannii [3]
  MIC: ≥ 32 µg/mL
Acinetobacter baumannii [4]
  MIC: 0.25 µg/mL (≈ 0.835 µM)
Acinetobacter baumannii [2]
  MIC: ≥ 16 µg/mL
Acinetobacter baumannii [5]
  MIC: ≥ 32 µg/mL
Acinetobacter baumannii [6]
  MIC: 0.25 µg/mL (≈ 0.835 µM)

## CC1(C)S[C@@H]2[C@H](NC(=O)[C@H](N)c3ccccc3)C(=O)N2[C@H]1C(=O)O [AMPICILLIN]
Acinetobacter baumannii [1]
  MIC: ≥ 32 µg/mL
Acinetobacter baumannii [3]
  MIC: ≥ 32 µg/mL
Acinetobacter baumannii [4]
  MIC: 16 µg/mL (≈ 45.8 µM)
Acinetobacter baumannii [2]
  MIC: ≥ 32 µg/mL
Acinetobacter baumannii [5]
  MIC: ≥ 32 µg/mL
Acinetobacter baumannii [6]
  MIC: 32 µg/mL (≈ 91.6 µM)

## CC(C)(O/N=C(\C(=O)N[C@@H]1C(=O)N2C(C(=O)[O-])=C(C[n+]3ccccc3)CS[C@H]12)c1csc(N)n1)C(=O)O [CEFTAZIDIME]
Acinetobacter baumannii [1]
  MIC: 4 µg/mL (≈ 7.32 µM)
Acinetobacter baumannii [3]
  MIC: ≥ 64 µg/mL
Acinetobacter baumannii [4]
  MIC: 4 µg/mL (≈ 7.32 µM)
Acinetobacter baumannii [2]
  MIC: 8 µg/mL (≈ 14.6 µM)
Acinetobacter baumannii [5]
  MIC: ≥ 64 µg/mL
Acinetobacter baumannii [6]
  MIC: 4 µg/mL (≈ 7.32 µM)

## C[C@H]1COc2c(N3CCN(C)CC3)c(F)cc3c(=O)c(C(=O)O)cn1c23
Acinetobacter baumannii [1]
  Activity: Active
Acinetobacter baumannii [2]
  Activity: Active

## NC[C@H]1O[C@H](O[C@H]2[C@H](O)[C@@H](O[C@H]3O[C@H](CO)[C@@H](O)[C@H](N)[C@H]3O)[C@H](N)C[C@@H]2N)[C@H](N)C[C@@H]1O [TOBRAMYCIN]
Acinetobacter baumannii [1]
  Activity: Active
Acinetobacter baumannii [2]
  Activity: Active
Acinetobacter sp.
  Activity: 66%
